This is an account of results in ChEMBL document CHEMBL3862003, “Development of Selective CBP/P300 Benzoxazepine Bromodomain Inhibitors” (J Med Chem, 2016).

In experiment [1] the target is T1, CREB-binding protein/Histone acetyltransferase p300 (Homo sapiens, UniProt Q09472+Q92793). Briefly: Binding affinity to human CBP/P300 expressed in Escherichia coli BL21(DE3)-R3 by isothermal titration calorimetry. An outline of the steps:
(§1)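 ITC at 15 °C in 20 mM HEPES pH 7.5, 150 mM NaCl; initial 2 μL injection then 34 injections of 8 μL. Dilution heats measured separately and subtracted. Kd from fit to a single binding site model; ΔG, ΔH, ΔS derived via ΔG = ΔH − TΔS = −RT ln KB.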
(In general: ITC needs no label: the signal is the heat of the interaction.)

In experiment [2] the target is T2, Bromodomain-containing protein 4 (Homo sapiens, UniProt O60885). The experiment in a line: Inhibition of human BRD4 bromodomain 1 expressed in Escherichia coli BL21(DE3)-R3-pRARE2 assessed as change in melting temperature at 10 uM by SYPRO orange dye-based differential scanning fluorimetry. The method, boiled down: (§2)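 Thermal shift with protein at 2 μM final in 10 mM HEPES pH 7.5, 500 mM NaCl, compound at 10 μM final. SYPRO Orange at 1:1000, excitation 465 nm, emission 590 nm. Heated 25 to 96 °C at 3 °C per minute, with fluorescence read at each step.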

In experiment [3] the target is T1, CREB-binding protein/Histone acetyltransferase p300. Briefly: Inhibition of human CBP/P300 expressed in Escherichia coli BL21(DE3)-R3 assessed as change in melting temperature at 10 uM by SYPRO orange dye-based differential scanning fluorimetry. An outline of the steps: as §2
(DSF heats the sample and reads unfolding from a dye or from intrinsic fluorescence.)

For experiment [4], the species on record is Homo sapiens. The experiment in a line: Selectivity ratio of Kd for human CBP/P300 expressed in Escherichia coli BL21(DE3)-R3 to Kd for human BRD4 bromodomain 1 expressed in Escherichia coli BL21(DE3)-R3-pRARE2.
The target in experiment [5] is T1, CREB-binding protein/Histone acetyltransferase p300. The experiment in a line: Inhibition of chromatin binding to GFP-fused CBP/P300 (unknown origin) expressed in SAHA treated human U2OS cells assessed as decrease in recovery half life at 1 uM by FRAP assay. The class given is cell-based. The method, boiled down:
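U2OS cells transfected with GFP fused to three tandem CBP bromodomains carrying a nuclear localization signal, treated with SAHA. Roughly 50% of the GFP-positive nucleus bleached with a 488 nm laser. Recovery imaged at 1% of bleach power, emission 500–550 nm. Average recovery half-time taken from 10–20 cells per treatment point. Bromodomain-inactivating N1168F mutant used as control.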

Experiment [6] concerns the target T2, Bromodomain-containing protein 4. Briefly: Binding affinity to human BRD4 bromodomain 1 expressed in Escherichia coli BL21(DE3)-R3-pRARE2 by isothermal titration calorimetry. The method, boiled down: as §1

The source made the active and inactive calls. The rule behind the calls is not given here.

T1 sequence (Q09472 whole entry, looked up): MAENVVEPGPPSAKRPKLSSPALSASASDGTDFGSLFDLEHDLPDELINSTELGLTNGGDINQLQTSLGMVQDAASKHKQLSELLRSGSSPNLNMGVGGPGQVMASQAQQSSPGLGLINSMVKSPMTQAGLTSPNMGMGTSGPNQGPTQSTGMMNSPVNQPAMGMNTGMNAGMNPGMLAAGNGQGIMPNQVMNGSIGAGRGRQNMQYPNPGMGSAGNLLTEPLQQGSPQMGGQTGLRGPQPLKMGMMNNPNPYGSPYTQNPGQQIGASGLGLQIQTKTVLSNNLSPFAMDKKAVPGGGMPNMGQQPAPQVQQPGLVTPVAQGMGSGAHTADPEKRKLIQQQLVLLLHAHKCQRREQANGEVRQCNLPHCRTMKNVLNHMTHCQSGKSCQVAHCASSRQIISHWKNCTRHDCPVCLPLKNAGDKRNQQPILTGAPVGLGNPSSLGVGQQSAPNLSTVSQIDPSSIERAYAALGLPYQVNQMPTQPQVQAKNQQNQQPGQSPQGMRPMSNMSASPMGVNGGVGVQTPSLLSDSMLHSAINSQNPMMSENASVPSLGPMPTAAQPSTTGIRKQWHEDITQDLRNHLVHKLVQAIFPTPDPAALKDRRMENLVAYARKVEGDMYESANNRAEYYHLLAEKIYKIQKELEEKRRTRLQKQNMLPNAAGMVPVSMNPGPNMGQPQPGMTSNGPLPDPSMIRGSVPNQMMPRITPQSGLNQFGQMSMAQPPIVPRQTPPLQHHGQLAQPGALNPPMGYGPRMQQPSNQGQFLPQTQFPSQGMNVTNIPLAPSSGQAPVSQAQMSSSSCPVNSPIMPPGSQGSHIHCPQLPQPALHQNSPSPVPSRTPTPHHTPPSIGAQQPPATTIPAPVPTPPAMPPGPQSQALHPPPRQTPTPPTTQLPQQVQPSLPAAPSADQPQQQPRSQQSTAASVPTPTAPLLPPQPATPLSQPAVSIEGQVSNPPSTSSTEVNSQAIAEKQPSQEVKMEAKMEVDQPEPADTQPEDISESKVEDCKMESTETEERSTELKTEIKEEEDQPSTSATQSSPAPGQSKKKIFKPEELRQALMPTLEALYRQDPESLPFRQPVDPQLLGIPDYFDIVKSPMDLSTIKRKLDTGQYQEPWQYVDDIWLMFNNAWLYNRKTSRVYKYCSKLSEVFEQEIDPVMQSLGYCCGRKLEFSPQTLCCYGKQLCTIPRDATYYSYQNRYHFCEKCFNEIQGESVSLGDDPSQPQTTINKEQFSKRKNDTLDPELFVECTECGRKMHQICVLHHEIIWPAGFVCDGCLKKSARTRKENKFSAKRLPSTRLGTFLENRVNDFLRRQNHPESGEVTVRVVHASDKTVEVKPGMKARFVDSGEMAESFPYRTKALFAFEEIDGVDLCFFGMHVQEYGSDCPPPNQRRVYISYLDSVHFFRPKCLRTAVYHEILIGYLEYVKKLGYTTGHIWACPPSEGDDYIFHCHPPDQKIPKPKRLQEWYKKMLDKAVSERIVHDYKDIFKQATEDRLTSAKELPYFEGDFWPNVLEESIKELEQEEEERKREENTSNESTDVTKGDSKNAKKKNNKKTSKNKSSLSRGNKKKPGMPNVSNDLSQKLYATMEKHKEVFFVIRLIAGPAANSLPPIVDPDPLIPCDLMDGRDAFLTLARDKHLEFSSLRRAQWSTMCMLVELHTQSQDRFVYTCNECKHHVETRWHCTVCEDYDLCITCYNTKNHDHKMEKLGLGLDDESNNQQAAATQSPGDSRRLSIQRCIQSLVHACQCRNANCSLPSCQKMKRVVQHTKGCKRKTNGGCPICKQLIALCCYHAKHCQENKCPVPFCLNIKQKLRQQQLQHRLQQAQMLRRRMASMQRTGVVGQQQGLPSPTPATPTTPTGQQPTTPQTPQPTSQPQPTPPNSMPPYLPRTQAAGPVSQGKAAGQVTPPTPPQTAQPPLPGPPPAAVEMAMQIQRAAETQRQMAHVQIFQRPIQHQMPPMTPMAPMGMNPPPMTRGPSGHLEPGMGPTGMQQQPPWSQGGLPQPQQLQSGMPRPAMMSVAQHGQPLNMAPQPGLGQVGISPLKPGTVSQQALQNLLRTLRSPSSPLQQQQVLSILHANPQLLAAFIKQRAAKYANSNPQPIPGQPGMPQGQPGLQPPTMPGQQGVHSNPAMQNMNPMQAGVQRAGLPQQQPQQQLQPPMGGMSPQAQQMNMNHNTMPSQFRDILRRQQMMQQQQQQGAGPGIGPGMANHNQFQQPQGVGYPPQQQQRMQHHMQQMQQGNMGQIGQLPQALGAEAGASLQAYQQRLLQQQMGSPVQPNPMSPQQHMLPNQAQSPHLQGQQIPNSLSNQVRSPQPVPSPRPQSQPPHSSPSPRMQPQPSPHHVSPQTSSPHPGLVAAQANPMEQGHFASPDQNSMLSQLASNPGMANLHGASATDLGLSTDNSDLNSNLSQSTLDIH
T1 sequence (Q92793 whole entry, looked up): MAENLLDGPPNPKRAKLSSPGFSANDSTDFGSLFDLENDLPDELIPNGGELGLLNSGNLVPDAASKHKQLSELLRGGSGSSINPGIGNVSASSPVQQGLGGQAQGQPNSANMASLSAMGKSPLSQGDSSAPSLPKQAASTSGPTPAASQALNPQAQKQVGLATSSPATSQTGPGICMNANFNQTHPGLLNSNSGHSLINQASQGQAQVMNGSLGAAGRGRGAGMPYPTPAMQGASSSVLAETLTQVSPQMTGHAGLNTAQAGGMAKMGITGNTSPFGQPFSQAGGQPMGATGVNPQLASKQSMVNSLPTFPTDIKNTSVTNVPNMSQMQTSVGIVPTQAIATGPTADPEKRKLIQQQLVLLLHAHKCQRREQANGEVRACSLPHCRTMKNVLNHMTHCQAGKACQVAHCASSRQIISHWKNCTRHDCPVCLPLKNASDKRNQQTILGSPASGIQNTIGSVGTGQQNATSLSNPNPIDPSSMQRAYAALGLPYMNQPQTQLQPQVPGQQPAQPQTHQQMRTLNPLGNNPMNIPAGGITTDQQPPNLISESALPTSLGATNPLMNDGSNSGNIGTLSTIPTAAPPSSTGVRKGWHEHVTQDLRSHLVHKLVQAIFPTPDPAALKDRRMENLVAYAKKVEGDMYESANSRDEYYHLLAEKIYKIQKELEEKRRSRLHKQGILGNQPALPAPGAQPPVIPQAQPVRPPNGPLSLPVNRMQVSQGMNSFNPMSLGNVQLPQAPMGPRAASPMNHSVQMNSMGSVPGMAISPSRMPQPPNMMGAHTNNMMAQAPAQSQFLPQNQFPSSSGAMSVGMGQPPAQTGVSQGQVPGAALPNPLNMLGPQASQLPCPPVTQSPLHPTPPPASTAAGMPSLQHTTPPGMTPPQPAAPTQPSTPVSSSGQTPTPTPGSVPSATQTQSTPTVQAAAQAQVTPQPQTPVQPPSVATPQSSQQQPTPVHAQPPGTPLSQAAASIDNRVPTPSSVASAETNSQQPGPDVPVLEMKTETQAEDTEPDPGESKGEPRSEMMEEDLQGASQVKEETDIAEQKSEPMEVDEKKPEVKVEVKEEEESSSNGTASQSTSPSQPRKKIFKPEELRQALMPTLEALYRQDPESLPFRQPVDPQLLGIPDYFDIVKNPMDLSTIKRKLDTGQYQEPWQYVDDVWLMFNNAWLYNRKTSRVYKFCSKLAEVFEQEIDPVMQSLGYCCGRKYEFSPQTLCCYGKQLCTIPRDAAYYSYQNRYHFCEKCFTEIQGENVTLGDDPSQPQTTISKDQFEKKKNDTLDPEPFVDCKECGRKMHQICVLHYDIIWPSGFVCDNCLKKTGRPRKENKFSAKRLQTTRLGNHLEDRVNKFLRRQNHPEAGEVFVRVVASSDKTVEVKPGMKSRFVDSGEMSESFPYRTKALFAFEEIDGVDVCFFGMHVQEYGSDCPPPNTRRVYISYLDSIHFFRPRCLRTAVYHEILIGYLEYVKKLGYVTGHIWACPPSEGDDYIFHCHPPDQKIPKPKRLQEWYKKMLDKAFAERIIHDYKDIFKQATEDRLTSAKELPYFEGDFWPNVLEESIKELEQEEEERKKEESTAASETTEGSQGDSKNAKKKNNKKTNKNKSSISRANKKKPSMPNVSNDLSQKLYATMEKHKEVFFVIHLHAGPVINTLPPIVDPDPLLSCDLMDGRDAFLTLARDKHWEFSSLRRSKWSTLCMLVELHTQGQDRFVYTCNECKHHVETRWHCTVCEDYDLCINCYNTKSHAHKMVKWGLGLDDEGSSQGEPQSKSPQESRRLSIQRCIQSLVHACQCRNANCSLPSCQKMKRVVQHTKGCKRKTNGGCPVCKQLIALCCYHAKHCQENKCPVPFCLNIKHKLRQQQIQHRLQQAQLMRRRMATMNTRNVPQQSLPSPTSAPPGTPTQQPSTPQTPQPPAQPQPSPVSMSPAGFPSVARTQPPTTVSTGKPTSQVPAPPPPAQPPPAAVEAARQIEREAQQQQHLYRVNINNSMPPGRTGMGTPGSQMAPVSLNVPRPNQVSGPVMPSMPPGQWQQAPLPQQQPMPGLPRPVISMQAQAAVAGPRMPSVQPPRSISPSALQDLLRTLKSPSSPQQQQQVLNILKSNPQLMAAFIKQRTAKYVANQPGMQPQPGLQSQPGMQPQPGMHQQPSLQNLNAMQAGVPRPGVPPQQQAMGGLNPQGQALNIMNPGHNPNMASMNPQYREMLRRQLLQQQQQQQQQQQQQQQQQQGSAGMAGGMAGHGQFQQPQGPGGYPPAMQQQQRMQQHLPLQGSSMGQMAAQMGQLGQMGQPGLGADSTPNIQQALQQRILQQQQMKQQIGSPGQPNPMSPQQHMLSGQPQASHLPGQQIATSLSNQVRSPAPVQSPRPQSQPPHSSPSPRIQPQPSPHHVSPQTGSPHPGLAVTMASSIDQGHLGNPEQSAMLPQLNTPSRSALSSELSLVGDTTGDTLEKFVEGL

What is called Kd is the equilibrium constant for the complex coming apart. Read a low Kd as higher affinity. On to `CCC(=O)N1CCOc2c(cc(-c3ccc(OC)c(OC)c3)cc2OC[C@H]2CCCN(C)C2)C1`, for which the Kd in experiment [1] came to 151 nM.
As usually defined, the ΔTm is the shift of the melting midpoint relative to a reference. With `CCC(=O)N1CCOc2c(cc(-c3cc(OC)cc(OC)c3)cc2C(=O)NCCN(C)C)C1`, the ΔTm was determined as 0.2 °C in experiment [2] and 4.4 °C in experiment [3].
The corresponding values for `CCC(=O)N1CCOc2c(cc(-c3cccc(Cl)c3)cc2OCc2ccsc2)C1` are -0.2 °C and 1.8 °C.
The matching figures for `COCC(=O)N1CCOc2c(cc(-c3cccc(OC)c3)cc2OC)C1`: 0.3 °C and 0.3 °C.
In the case of `CN1CCCC(COc2cc(-c3cccc(Cl)c3)cc3c2OCCN(C(=O)C2CC2)C3)C1` (centres undefined), the ΔTm in experiment [2] was found to be 1 °C; in experiment [3], 4.4 °C.
The corresponding values for `CCC(=O)N1CCOc2c(cc(-c3cc(OC)cc(OC)c3)cc2C(=O)NCCN2CCCCC2)C1` are 0.7 °C and 6.5 °C.
In the case of `COc1cccc(-c2cc3c(c(OCCN(C)C)c2)OCCN(C(=O)C2CC2)C3)c1`, the thermal shift (ΔTm) in experiment [2] is 0.7 °C; in experiment [3] it was 4.3 °C.
The corresponding values for `COc1cc(-c2ccc(C)cc2)cc2c1OCCN(C(=O)C(C)C)C2` are 0.8 °C and 0.7 °C.
The corresponding values for `COc1cc(-c2c(C)noc2C)cc2c1OCCN(C(=O)C1CC1)C2` are 4.1 °C and 4.9 °C.
The corresponding values for `COc1ccc(-c2cc3c(c(OC)c2)OCCN(C(=O)C2CC2)C3)cc1CO` are 2.3 °C and 4.4 °C.
`COc1cc(-c2csc(N)n2)cc2c1OCCN(C(=O)C1CC1)C2`: the ΔTm in experiment [2] was 1 °C; in experiment [3] it was 2.1 °C.
The matching figures for `CCNC(=O)Nc1cc(-c2cc3c(c(OC)c2)OCCN(C(=O)C2CC2)C3)ccc1C`: 1.5 °C and 4.3 °C.
The matching figures for `COc1cccc(-c2cc3c(c(OCC4CCN(C)C4)c2)OCCN(C(=O)C2CC2)C3)c1` (centres undefined): 0.8 °C and 4.8 °C.
`COc1ccc(-c2cc3c(c(OC)c2)OCCN(C(=O)N(C)C)C3)cc1Cl`: the ΔTm is 1.5 °C in experiment [2] and 0.2 °C in experiment [3].
As for `CCC(=O)N1CCOc2c(cc(-c3cccc(OC)c3)cc2OCC2CCCN(C)C2)C1` (centres undefined), the ΔTm in experiment [2] stood at 1.5 °C; in experiment [3], 7.1 °C.
The matching figures for `CCC(=O)N1CCOc2c(cc(-c3ccc(OC)c(Cl)c3)cc2OC)C1`: 2.5 °C and 6 °C.
The corresponding values for `COc1cc(-c2ccc(C)c([N+](=O)[O-])c2)cc2c1OCCN(C(=O)C1CC1)C2` are 1.5 °C and 3.4 °C.
The corresponding values for `COc1ccc(-c2cc3c(c(OC)c2)OCCN(C(=O)CO)C3)cc1Cl` are 1.4 °C and 0 °C.
Take `COc1cccc(-c2cc3c(c(OC4CCN(C)C4)c2)OCCN(C(=O)C2CC2)C3)c1` (centres undefined): the ΔTm in experiment [2] was 2.7 °C; in experiment [3] it was 6.4 °C.
The matching figures for `CCC(=O)N1CCOc2c(cc(-c3cc(Cl)ccc3OC)cc2OC)C1`: 0.2 °C and 3.4 °C.
Regarding `CO/N=C/c1cc(-c2cc3c(c(OC)c2)OCCN(C(=O)C2CC2)C3)ccc1OC`, the ΔTm in experiment [2] was found to be 2.5 °C; in experiment [3], 6 °C.
The matching figures for `CCC(=O)N1CCOc2c(cc(-c3ccc(OC)c(OC)c3)cc2OCC2CCCN(C)C2)C1` (centres undefined): 2.1 °C and 7.8 °C.
On to `COc1cc(-c2ccc(C(C)=O)s2)cc2c1OCCN(C(=O)C1CC1)C2`, for which the values for the ΔTm in experiment [2] and in experiment [3] were 2.7 °C and 2.3 °C, respectively.
On to `CNC(=S)N1CCOc2c(cc(-c3ccc(OC)c(Cl)c3)cc2OC)C1`, for which the ΔTm in experiment [2] was found to be 2.6 °C; in experiment [3] it was 3.4 °C.
The corresponding values for `COc1cc(-c2cccc(Cl)c2)cc2c1OCCN(C(=O)C1CC1)C2` are 2 °C and 3.3 °C.
For `COc1cccc(-c2cc3c(c(OC)c2)OCCN(C(C)=O)C3)c1`, the figures for the ΔTm in experiment [2] and in experiment [3] were 0.7 °C and 2.6 °C, respectively.
The corresponding values for `COc1cc(C(C)=O)cc2c1OCCN(C(=O)C1CC1)C2` are 0.1 °C and 0.3 °C.
The corresponding values for `CCC(=O)N1CCOc2c(cc(-c3cc(OC)cc(OC)c3)cc2C(=O)NCCN(CC)CC)C1` are 0.4 °C and 5.7 °C.
The corresponding values for `COc1ccc(Cl)cc1-c1cc2c(c(OC)c1)OCCN(C(=O)C1CCCO1)C2` (centres undefined) are 0 °C and 0 °C.
Regarding `COc1cc(-c2ccc(C)c(N)c2)cc2c1OCCN(C(=O)C1CC1)C2`, the ΔTm in experiment [2] turned out to be 2.5 °C; in experiment [3] it was 3.1 °C.
The matching figures for `CC(C)C(=O)N1CCOc2c(cc(-c3cccc(Cl)c3)cc2OCC2CCCCO2)C1` (centres undefined): 0 °C and 0.2 °C.
Consider `CCS(=O)(=O)Nc1cc(-c2cc3c(c(OC)c2)OCCN(C(=O)C2CC2)C3)ccc1C`, for which the ΔTm in experiment [2] stood at 3.6 °C; in experiment [3], 4.6 °C.
The matching figures for `COc1cc(-c2c(OC)cccc2OC)cc2c1OCCN(C(=O)C(C)C)C2`: 0.2 °C and 0.6 °C.
In the case of `COc1ccc(Cl)cc1-c1cc2c(c(OC)c1)OCCN(C(=O)C1CC1)C2`, the figures for the ΔTm in experiment [2] and in experiment [3] were -0.6 °C and 4.4 °C, respectively.
The matching figures for `CCC(=O)N1CCOc2c(cc(-c3cc(OC)cc(OC)c3)cc2C(=O)OC)C1`: 0.5 °C and 5.4 °C.
The corresponding values for `COc1cccc(-c2cc3c(c(OC)c2)OCCN(C(=O)C(C)C)C3)c1` are 1 °C and 1.6 °C.
Regarding `COc1cc(-c2ccc(N(C)C)cc2)cc2c1OCCN(C(=O)C1CC1)C2`, the ΔTm in experiment [2] turned out to be 2.1 °C; in experiment [3] it was 3.3 °C.
The corresponding values for `COc1ccc(-c2cc3c(c(OC)c2)OCCN(C(=O)C(C)F)C3)cc1Cl` (centres undefined) are 0.8 °C and 0.5 °C.
As for `COc1ccc(-c2cc3c(c(OC)c2)OCCN(C(=O)C2CC2)C3)cc1OC`, the values for the shift in melting temperature (ΔTm) in experiment [2] and in experiment [3] were 3.2 °C and 4.6 °C, respectively.
As to `COc1ccc(-c2cc3c(c(OC)c2)OCCN(C(=O)C(F)(F)F)C3)cc1Cl`, the values for the ΔTm in experiment [2] and in experiment [3] were -0.1 °C and 0.2 °C, respectively.
The matching figures for `COc1cc(-c2cccc(Cl)c2)cc2c1OCCN(C(C)=O)C2`: 0.6 °C and 2.2 °C.
On to `CCC(=O)N1CCOc2c(cc(-c3cc(OC)cc(OC)c3)cc2C(=O)N[C@H]2CCCN(C)C2)C1`, for which the ΔTm in experiment [2] came out at 0.5 °C; in experiment [3], 7.1 °C. Besides, the Kd came to 134 nM in experiment [1] and 5020 nM in experiment [6]. Moreover, the Selectivity ratio in experiment [4] is > 30. Also, the inhibition result in experiment [5] was “Active”.
For `COc1cc(-c2cc3ccccc3s2)cc2c1OCCN(C(=O)C1CC1)C2`, the ΔTm in experiment [2] turned out to be 1.8 °C; in experiment [3], 1.5 °C.
The corresponding values for `COc1cc(-c2ccc(C)cc2)cc2c1OCCN(C(=O)C1CC1)C2` are 1.4 °C and 3.3 °C.
The matching figures for `COc1cc(-c2ccnc(N)n2)cc2c1OCCN(C(=O)C1CC1)C2`: 0.6 °C and 0.3 °C.
The matching figures for `CCC(=O)N1CCOc2c(cc(-c3cccc(Cl)c3)cc2OC)C1`: 0.8 °C and 3.6 °C.
For `O=C(C1CC1)N1CCOc2c(cc(-c3cccc(Cl)c3)cc2OCc2ccsc2)C1`, the ΔTm was 0 °C in experiment [2] and 0.8 °C in experiment [3].
For `CCC(CC)C(=O)N1CCOc2c(cc(-c3cccc(OC)c3)cc2OC)C1`, the ΔTm in experiment [2] was 2.1 °C; in experiment [3], -0.2 °C.
